Assay results from different studies.
Compare with care: the assays were run in different laboratories.
Sample: Caco-2

Cc1ncsc1-c1ccc(CNC(=O)[C@@H]2C[C@@H](O)CN2C(=O)[C@@H](NC(=O)C2(F)CC2)C(C)(C)C)c(OCCOc2ccc(CN3CCN(c4cc(-c5ccccc5O)nnc4N)CC3)cc2)c1  Papp A→B (2 h, pH 7.2): 22 nm/s
O=C(C1CCCCC1)N1CC(=O)N2CCc3ccccc3C2C1 (stereo not shown)  Papp A→B: 384 nm/s
Nc1nc2c(ncn2COCCO)c(=O)[nH]1  Papp A→B (10 µM, 2 h, pH 7.4): 0.803 nm/s
Cn1c(=O)c2c(nc(S)n2C)n(C)c1=O  Papp A→B (10 µM, 2 h): 9 nm/s
CO[C@@H](C[C@H]1C(C)=CC[C@@H]2[C@]3(C)C[C@H](O[C@@H]4O[C@@H](C)[C@H](OC(=O)c5cccc(O)c5)[C@@H](O[C@@H]5O[C@H](CO)[C@@H](O)[C@H](O)[C@H]5NC(C)=O)[C@H]4O)[C@@H](O)C(C)(C)[C@H]3CC[C@]21C)[C@H](N)C(=O)O.O=C(O)C(F)(F)F  Papp A→B (5 µM, 1 h): 0.1 nm/s
COCCc1ccc(OCC(O)CNC(C)C)cc1 (stereo not shown)  Papp A→B: 166 nm/s
O=C(COCc1cccnc1)C12CC3CC(CC(C3)C1)C2  Papp A→B (20 µM): 63 nm/s
O=C(O)COc1cccc(Oc2ccc(-c3noc(-c4ccc(O)cc4)n3)cc2)c1  Papp A→B (2 h, pH 7.4): 53 nm/s
COCCc1ccc(OCC(O)CNC(C)C)cc1 (stereo not shown)  Papp A→B (pH 7.4): 736 nm/s
CC(C)c1cccc2c(-c3ccccc3)cc(-c3ccc(-c4ccc(C(=O)O)cc4)[nH]3)nc12  Papp A→B: 16.1 nm/s
C=CC(=O)Nc1cc(Nc2nccc(-c3cn(C)c4ccccc34)n2)c(OC)cc1N(C)CCN(C)C  Papp A→B (pH 7.4): 86.4 nm/s
CCC(=O)N[C@H]1Cc2cccc(C(=O)OCOC(=O)C(CC)CC)c2OB1O  Papp A→B (5 µM, 2 h, pH 7.4): 82.5 nm/s
COc1cc(F)ccc1-c1ncnc(Nc2cccc(CS(N)(=O)=O)c2)n1  Papp A→B (2 µM, 2 h, pH 7.2): 22 nm/s
O=C1C[C@@H](c2ccc(O[C@@H]3O[C@H](CO)[C@@H](O)[C@H](O)[C@H]3O)cc2)Oc2cc(O)ccc21  Papp A→B (2 h): > 10 nm/s
CC(C)NCC(O)COc1cccc2ccccc12 (stereo not shown)  Papp A→B: 465 nm/s
COc1cc(Cl)c(C(=O)N[C@@H](CN[C@H]2CC[C@@H](N)CC2)Cc2ccc(C#N)cc2)cc1-c1ccc(CN[C@H](C)c2ccc(C)cc2)o1  Papp A→B (2 µM, 2 h, pH 7.2): 39 nm/s
